Test results published in ChEMBL document CHEMBL1132700, “Design, synthesis, structure-activity relationships, and biological characterization of novel arylalkoxyphenylalkylamine sigma ligands as potential antipsychotic drugs” (J Med Chem, 1999).

Assays:
D(2) dopamine receptor = D(2) dopamine receptor (Rattus norvegicus, UniProt P61169); experiment: Inhibitory concentration against radioligand [3H](-)-sulpiride binding to Dopamine receptor D2 in rat
Summary of the method: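 Striatal membranes from male Wistar rats (200–250 g), homogenized in 50 mM Tris/HCl pH 7.7, washed by repeated 50000g spins. Filtration on PEI-soaked glass-fiber filters, then scintillation counting. IC50 by nonlinear curve fitting, duplicate determinations.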

[1] = target: Sigma non-opioid intracellular receptor 1 (Rattus norvegicus, UniProt Q9R0C9); experiment: Inhibitory concentration against radioligand [3H]3-PPP binding to Sigma opioid receptor type 1 in rat brain membrane; assay type: cell membranes
Sequence of Sigma non-opioid intracellular receptor 1 (Q9R0C9 whole entry): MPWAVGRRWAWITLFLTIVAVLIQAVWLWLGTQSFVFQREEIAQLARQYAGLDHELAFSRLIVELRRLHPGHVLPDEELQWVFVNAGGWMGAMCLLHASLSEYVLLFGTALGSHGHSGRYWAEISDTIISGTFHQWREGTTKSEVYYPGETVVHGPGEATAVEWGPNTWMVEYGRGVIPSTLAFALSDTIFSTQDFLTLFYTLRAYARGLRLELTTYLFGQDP
Summary of the method: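 Rat whole-brain membranes from male Wistar rats (200–250 g), homogenized in 50 mM Tris/HCl pH 7.7, washed by repeated 50000g spins. Incubated with 2 nM [3H]-(+)-3-PPP and at least five concentrations of unlabeled drug. Filtered on polyethylenimine-soaked glass-fiber filters and counted by scintillation. IC50 from nonlinear curve fitting of competition data, duplicate determinations.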

Mus musculus = organism: Mus musculus; experiment: Effective dose against (+)-SKF-10047-induced stereotyped behavior in mice was determined; assay type: functional
Summary of the method: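 Male ICR mice (25–30 g, 10 per group) acclimatized at least 1 h. Test drug given orally 30 min before (+)-SKF10,047 30 mg/kg ip. Stereotypy scored on a 0–5 scale from 10 min post-injection, every 5 min for 40 min. Vehicle plus three doses were tested. Total score expressed as percent of control, and ED25 derived.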

Sequence of D(2) dopamine receptor (P61169 whole entry): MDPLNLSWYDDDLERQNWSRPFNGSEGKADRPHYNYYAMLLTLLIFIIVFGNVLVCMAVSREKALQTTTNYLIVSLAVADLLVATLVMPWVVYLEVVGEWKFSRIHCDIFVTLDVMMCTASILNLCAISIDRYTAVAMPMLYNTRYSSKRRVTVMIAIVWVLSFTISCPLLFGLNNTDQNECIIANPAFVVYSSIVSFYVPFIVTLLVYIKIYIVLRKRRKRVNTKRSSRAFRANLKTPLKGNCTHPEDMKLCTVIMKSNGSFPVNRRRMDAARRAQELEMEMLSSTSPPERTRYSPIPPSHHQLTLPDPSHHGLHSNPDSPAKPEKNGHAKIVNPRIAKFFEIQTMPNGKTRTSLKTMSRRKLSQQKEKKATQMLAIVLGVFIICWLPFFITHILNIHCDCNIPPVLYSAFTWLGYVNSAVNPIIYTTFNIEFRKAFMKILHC

| Compound | IC50 (D(2) dopamine receptor) [nM] | IC50 [1] [nM] | ED25 (Mus musculus) [mg/kg] |
| --- | --- | --- | --- |
| COc1ccc(CCN2CCN(c3ccccn3)CC2)cc1OCCc1ccccc1 | 295 | 112 | – |
| CCCN(CCC)CCc1ccc(OC)cc1OCCc1ccccc1 | > 1000 | – | – |
| Clc1ccc(OCCc2ccccc2)c(CCCN2CCN(c3ncccn3)CC2)c1 | 115 | 169 | – |
| CCCN(CCC)CCc1ccc(OC)c(OCCc2ccc(OC)c(OC)c2)c1 | – | 67 | – |
| CCCN(CCCO)CCc1ccc(OC)c(OCCc2ccccc2)c1 | > 1000 | 19 | – |
| CCCN(CCC)CCc1ccc(OC)c(OCc2ccccc2)c1.O=C(O)C(=O)O | > 1000 | 28 | – |
| CCCN(CCC)CCc1ccc(OCCc2ccccc2)c(OC)c1 | > 1000 | 12 | – |
| CCCN(CCC)CCc1ccc(O)c(OCCc2ccccc2)c1 | > 1000 | – | – |
| Clc1ccc(OCCc2ccccc2)c(CCN2CCCC2)c1 | 69 | 36 | – |
| CN1CCc2cccc3c2[C@H]1Cc1ccc(O)c(O)c1-3 [APOMORPHINE] | – | > 1000 | – |
| CCCN(CCC)CCc1ccc(OC)c2c1-c1ccccc1CO2 | > 1000 | 990 | – |
| Cc1cccc(N2CCN(CCCc3cc(Cl)ccc3OCCc3ccccc3)CC2)n1 | 293 | 415 | – |
| CCCCCCN(CCC)CCc1ccc(OC)c(OCCc2ccccc2)c1 | 619 | 1.8 | – |
| CCCN(CCC)CCc1ccc(OC)c(OCCCc2ccccc2)c1 | > 1000 | – | – |
| CCCN(CCC)CCc1ccccc1OCCc1ccccc1 | 436 | 15 | – |
| COc1ccc(CCN2CCOCC2)cc1OCCc1ccccc1 | > 1000 | > 1000 | – |
| CCCN(CCC)CCc1cccc(OC)c1OCCCc1ccccc1 | > 1000 | 1.7 | – |
| CCCN(CCC)CCc1cc(Br)ccc1OCCCc1ccccc1 | 685 | 44 | – |
| CCCN(CCC)CCc1cc(Cl)ccc1OCc1ccccc1 | 337 | 118 | – |
| CCCN(CCC)CCc1cc(F)ccc1OCCc1ccccc1 | > 1000 | 13 | – |
| CCCN(CCC)CCc1cc(Cl)cc(Cl)c1OCCc1ccccc1 | > 1000 | 281 | – |
| CCCN(CCC)CCc1ccc(OC)c(OCCc2ccc(F)cc2)c1 | > 1000 | 1 | – |
| Clc1ccc(OCCc2ccccc2)c(CCN2CCN(c3ncccn3)CC2)c1 | 143 | > 1000 | – |
| CCCN(CCC)CCCc1cccc(OC)c1OCCc1ccccc1 | > 1000 | 13 | – |
| COc1ccccc1N1CCN(CCc2cc(Cl)ccc2OCCc2ccccc2)CC1 | 88 | 640 | – |
| CCCN(CCC)CCc1ccc(OC)c(OCCc2cccc(Cl)c2)c1 | > 1000 | – | – |

| Compound | IC50 (D(2) dopamine receptor) [nM] | IC50 [1] [nM] | ED25 (Mus musculus) [mg/kg] |
| --- | --- | --- | --- |
| CCCN(CCC)CCc1ccc(OCCc2ccccc2)c(O)c1 | > 1000 | 25 | – |
| CCCN(CCC)CCc1ccc(OC)c(OCCc2cccs2)c1 | > 1000 | – | – |
| COc1ccc(CCN)cc1OCCc1ccccc1 | > 1000 | – | – |
| CCCN(CCC)CCc1cccc(F)c1OCCc1ccccc1 | > 1000 | 22 | – |
| CCCN(CCC)CCc1ccc(O)c2c1-c1ccccc1CO2 | > 1000 | 558 | – |
| OC(CCCN1CCN(c2ncc(F)cn2)CC1)c1ccc(F)cc1 (stereo not drawn) [BMY-14802] | > 1000 | – | 7.6 |
| CCCN(CCC)CCc1cc(Br)cc(Br)c1OCCc1ccccc1 | > 1000 | 774 | – |
| COc1cccc(CCN2CCCC2)c1OCCc1ccccc1 | > 1000 | – | – |
| COc1ccc(CCN2CCN(c3ccccc3OC)CC2)cc1OCCc1ccccc1 | 11 | 25 | – |
| Clc1ccc(OCCc2ccccc2)c(CCN2CCOCC2)c1 | 163 | 308 | – |
| COc1cccc(CCN2CCN(c3ccccc3)CC2)c1OCCc1ccccc1 | 66 | 328 | – |
| Clc1ccc(OCCc2ccccc2)c(CCCN2CCN(c3ccccc3)CC2)c1 | 180 | – | – |
| CCCN(CCc1ccc(OC)c(OCCc2ccccc2)c1)CCC(C)C | 680 | 2.9 | – |
| COc1cccc(CCN2CCN(c3ccccn3)CC2)c1OCCc1ccccc1 | 137 | > 1000 | – |
| COc1ccccc1N1CCN(CCCc2cc(Cl)ccc2OCCc2ccccc2)CC1 | 16 | 319 | – |
| COc1ccc(CCN2CCCC2)cc1OCCc1ccccc1 | > 1000 | – | – |
| CCCN(CCC)CCCCc1cc(Cl)ccc1OCCc1ccccc1 | > 1000 | 26 | – |
| CCCN(CCC)CCc1ccc(Cl)cc1OCCc1ccccc1 | > 1000 | – | – |
| Clc1ccc(OCCc2ccccc2)c(CCCN2CCN(c3ccccn3)CC2)c1 | 93 | 118 | – |
| CCCN(CCC)CCc1cc(Cl)ccc1OCCCc1ccccc1 | 876 | 56 | – |
| CCCN(CCC)CCc1ccc(OCCc2ccccc2)cc1OC | > 1000 | – | – |
| CCCN(CCC)CCc1ccc(OC)c(OCCc2ccc(OC)cc2)c1 | > 1000 | 1 | – |
| Clc1ccc(OCCc2ccccc2)c(CCN2CCN(c3ccccn3)CC2)c1 | 51 | > 1000 | – |
| CCCNCCc1ccc(OC)c(OCCc2ccccc2)c1 | > 1000 | – | – |
| COc1cccc(CCN2CCOCC2)c1OCCc1ccccc1 | > 1000 | 373 | – |
